In brackets after ≈: the same amount, converted by molar mass.
How the values were obtained:
Type in all cases: functional
[1] = system: Candida albicans; assay: Antimicrobial activity against Candida albicans at 50 ug/ml by paper disc method; details: read-out: IZ
Outline: (§1)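 Paper disc method against A. niger and C. albicans, with compounds at 25, 50 and 100 µg/mL. Amphotericin-B as standard.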

[2] = system: Metaphire posthuma; assay: Anthelmintic activity against Pheretima posthuma assessed as time taken for complete parasite paralysis at 0.1% w/v
Outline: (§2)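 Earthworms (Pheretima posthuma) exposed to test solutions at 0.1, 0.2 and 0.5% w/v; time in minutes to complete paralysis (worms motionless) recorded. Albendazole as standard. Mean of three determinations ± S.D.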

[3] = Antioxidant activity assessed as potassium ferricyanide ion reducing power after 20 mins
Outline: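 Oyaizu method. Samples or ascorbic acid in DMF (12.5–100 µg/mL) mixed with 0.2 M phosphate buffer pH 6.6 and 1% potassium ferricyanide, 20 min at 50 °C. 10% TCA added, centrifuged. Supernatant mixed with water and 0.1% FeCl3, read at 700 nm. % = [(Vt/Vc) − 1] × 100. IC50 derived.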

[4] = system: Aspergillus niger; assay: Antimicrobial activity against Aspergillus niger at 100 ug/ml by paper disc method; details: read-out: IZ; outline: as §1
[5] = system: Metaphire posthuma; assay: Anthelmintic activity against Pheretima posthuma assessed as time taken for parasite death at 0.5% w/v
Outline: (§3)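 Earthworms (Pheretima posthuma, spelled Perituma posthuma in text) exposed to test compounds at 0.1, 0.2 and 0.5% w/v. Albendazole served as standard, with an untreated control. Paralysis was recorded as the time until worms became motionless, then time to death was recorded, in minutes. Each value is the mean of three determinations with S.D.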

[6] = Antiinflammatory activity assessed as inhibition of albumin denaturation at 100 ug/ml by UV-visible spectrophotometry
Outline: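 Compounds dissolved in minimal DMF, diluted in PBS pH 7.4 (final DMF <2.5%). 1 mL test solution (100 µg/mL) plus 1 mL 1% albumin in PBS, 15 min at 27 ± 1 °C, then heated 10 min at 60 ± 1 °C. After cooling, turbidity read at 660 nm. % inhibition = [(Vt/Vc) − 1] × 100 against a no-drug control. Triplicate, averaged. Diclofenac standard.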

[7] = system: Pseudomonas aeruginosa; assay: Antimicrobial activity against Pseudomonas aeruginosa at 50 ug/ml by agar plate diffusion technique; details: read-out: IZ
Outline: (§4)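 Agar plate diffusion against E. coli, P. aeruginosa, S. aureus and B. subtilis, with compounds at 25, 50 and 100 µg/mL. Streptomycin as standard.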

[8] = system: Pseudomonas aeruginosa; assay: Antimicrobial activity against Pseudomonas aeruginosa at 100 ug/ml by agar plate diffusion technique; details: read-out: IZ; outline: as §4
[9] = system: Candida albicans; assay: Antimicrobial activity against Candida albicans at 100 ug/ml by paper disc method; details: read-out: IZ; outline: as §1
[10] = system: Aspergillus niger; assay: Antimicrobial activity against Aspergillus niger at 50 ug/ml by paper disc method; details: read-out: IZ; outline: as §1
[11] = Antioxidant activity assessed as nitric oxide radical scavenging activity after 150 mins
Outline: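 10 mM sodium nitroprusside (4 mL), PBS pH 7.4 (1 mL) and sample or ascorbic acid in DMSO (1 mL, 12.5–100 µg/mL), incubated 150 min at 25 °C. Nitrite detected with sulphanilic acid (5 min) then naphthylethylenediamine (30 min, diffused light). Read at […]. Triplicate. % inhibition = [1 − (Vt/Vc)] × 100. IC50 derived from it.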

[12] = system: Bacillus subtilis; assay: Antimicrobial activity against Bacillus subtilis at 50 ug/ml by agar plate diffusion technique; details: read-out: IZ; outline: as §4
[13] = system: Bacillus subtilis; assay: Antimicrobial activity against Bacillus subtilis at 25 ug/ml by agar plate diffusion technique; details: read-out: IZ; outline: as §4
[14] = system: Metaphire posthuma; assay: Anthelmintic activity against Pheretima posthuma assessed as time taken for complete parasite paralysis at 0.2% w/v; outline: as §2
[15] = system: Metaphire posthuma; assay: Anthelmintic activity against Pheretima posthuma assessed as time taken for parasite death at 0.1% w/v; outline: as §3
[16] = system: Metaphire posthuma; assay: Anthelmintic activity against Pheretima posthuma assessed as time taken for parasite death at 0.2% w/v; outline: as §3
[17] = system: Metaphire posthuma; assay: Anthelmintic activity against Pheretima posthuma assessed as time taken for complete parasite paralysis at 0.5% w/v; outline: as §2
[18] = system: Aspergillus niger; assay: Antimicrobial activity against Aspergillus niger at 25 ug/ml by paper disc method; details: read-out: IZ; outline: as §1
[19] = system: Pseudomonas aeruginosa; assay: Antimicrobial activity against Pseudomonas aeruginosa at 25 ug/ml by agar plate diffusion technique; details: read-out: IZ; outline: as §4
[20] = system: Candida albicans; assay: Antimicrobial activity against Candida albicans at 25 ug/ml by paper disc method; details: read-out: IZ; outline: as §1
[21] = Antioxidant activity assessed as inhibition of lipid peroxidation using egg lecithin liposomes incubated for 1 hr
Outline: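 Egg lecithin (3 mg/mL, phosphate buffer pH 7.4) sonicated 10 min to form liposomes. Sample or ascorbic acid (12.5–100 µg/mL) added. Peroxidation induced with FeCl3 and L-ascorbic acid, 1 h at 37 °C. Stopped with HCl/TCA/TBA/BHA, boiled 15 min, centrifuged, supernatant read at 532 nm. Triplicate. % inhibition vs control. IC50 derived.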

[22] = Antioxidant activity assessed as hydrogen peroxide scavenging activity after 10 mins
Outline: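 H2O2 (20 mM) in PBS pH 7.4. 1 mL of sample or ascorbic acid in methanol (12.5–100 µg/mL) added to 2 mL H2O2 solution. A230 read after 10 min. % inhibition = [1 − (Vt/Vc)] × 100. Triplicate, averaged. IC50 derived from % inhibition across concentrations.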

[23] = system: Bacillus subtilis; assay: Antimicrobial activity against Bacillus subtilis at 100 ug/ml by agar plate diffusion technique; details: read-out: IZ; outline: as §4
[24] = system: Staphylococcus aureus; assay: Antimicrobial activity against Staphylococcus aureus at 50 ug/ml by agar plate diffusion technique; details: read-out: IZ; outline: as §4
[25] = system: Staphylococcus aureus; assay: Antimicrobial activity against Staphylococcus aureus at 100 ug/ml by agar plate diffusion technique; details: read-out: IZ; outline: as §4
[26] = system: Staphylococcus aureus; assay: Antimicrobial activity against Staphylococcus aureus at 25 ug/ml by agar plate diffusion technique; details: read-out: IZ; outline: as §4
[27] = system: Escherichia coli; assay: Antimicrobial activity against Escherichia coli at 50 ug/ml by agar plate diffusion technique; details: read-out: IZ; outline: as §4
[28] = system: Escherichia coli; assay: Antimicrobial activity against Escherichia coli at 100 ug/ml by agar plate diffusion technique; details: read-out: IZ; outline: as §4
[29] = system: Escherichia coli; assay: Antimicrobial activity against Escherichia coli at 25 ug/ml by agar plate diffusion technique; details: read-out: IZ; outline: as §4

SMILES | zone of inhibition at 50 µg/mL [1] [mm] | Time [2] [min] | IC50 [3] [mg/L] | zone of inhibition at 100 µg/mL [4] [mm] | Time [5] [min] | inhibition [6] [%] | zone of inhibition at 100 µg/mL [9] [mm] | zone of inhibition at 50 µg/mL [10] [mm] | IC50 [11] [mg/L] | zone of inhibition at 50 µg/mL [12] [mm] | zone of inhibition at 25 µg/mL [13] [mm] | Time [14] [min] | Time [15] [min] | Time [16] [min] | Time [17] [min] | zone of inhibition at 25 µg/mL [18] [mm] | zone of inhibition at 25 µg/mL [20] [mm] | IC50 [21] [mg/L] | IC50 [22] [mg/L] | zone of inhibition at 100 µg/mL [23] [mm] | further results
COc1cccc(-c2nc(SC)n(C)c(=O)c2C#N)c1OC | 13 | 75.54 | 54 (≈ 170 µM) | 19.7 | 56.08 | 38.2 | 19.5 | 12 | 67 (≈ 211 µM) | 14.4 | 10.4 | 57.18 | 83.02 | 60.44 | 41.47 | 9.25 | 10.5 | 48 (≈ 151 µM) | 43 (≈ 135 µM) | 20.3 | zone of inhibition at 50 µg/mL [7]: 8.25 mm; zone of inhibition at 100 µg/mL [8]: 9.93 mm; zone of inhibition at 25 µg/mL [19]: 5.86 mm
Cn1c(NN)nc(-c2cccs2)c(C#N)c1=O | 13.8 | 32.35 | 61 (≈ 247 µM) | 15.9 | 40.3 | 36.4 | 15.9 | 12.8 | 63 (≈ 255 µM) | 10.1 | 9.27 | 29.13 | 58.24 | 44.42 | 26.13 | 10.2 | 10.7 | 68 (≈ 275 µM) | 53 (≈ 214 µM) | 15.4 | zone of inhibition at 50 µg/mL [24]: 10.6 mm; zone of inhibition at 100 µg/mL [25]: 13.4 mm; zone of inhibition at 25 µg/mL [26]: 9.12 mm
COc1ccc(-c2nc(NN)n(C)c(=O)c2C#N)cc1 | 10.7 | 47.23 | 41 (≈ 151 µM) | 17 | 57.45 | 20.6 | 15.8 | 10 | 56 (≈ 206 µM) | 10.3 | 9.26 | 45.23 | 62.32 | 60.22 | 42.6 | 8.32 | 8.14 | 39 (≈ 144 µM) | 32 (≈ 118 µM) | 13.6 | zone of inhibition at 50 µg/mL [7]: 6.96 mm; zone of inhibition at 100 µg/mL [8]: 7.21 mm; zone of inhibition at 50 µg/mL [27]: 7.71 mm; zone of inhibition at 100 µg/mL [28]: 7.49 mm; zone of inhibition at 25 µg/mL [19]: 5 mm; zone of inhibition at 25 µg/mL [29]: 6.28 mm
CN(C)c1ccc(-c2nc(NN)n(C)c(=O)c2C#N)cc1 | 9 | 28.25 | 81 (≈ 285 µM) | 15.8 | 43.34 | 12.6 | 15.3 | 9.48 | 69 (≈ 243 µM) | 10.5 | 8.1 | 26.35 | 54.22 | 46.44 | 25.64 | 7.14 | 9.14 | 63 (≈ 222 µM) | 66 (≈ 232 µM) | 14.5 | zone of inhibition at 50 µg/mL [7]: 6.27 mm; zone of inhibition at 100 µg/mL [8]: 8.83 mm; zone of inhibition at 50 µg/mL [27]: 7.82 mm; zone of inhibition at 100 µg/mL [28]: 8.28 mm; zone of inhibition at 25 µg/mL [19]: 5.78 mm; zone of inhibition at 25 µg/mL [29]: 5.74 mm
C[C@@H]1[C@H](O)[C@@H](C)/C=C/C=C/C=C/C=C/C=C/C=C/C=C/[C@H](O[C@@H]2O[C@H](C)[C@@H](O)[C@H](N)[C@@H]2O)C[C@@H]2O[C@](O)(C[C@@H](O)C[C@@H](O)[C@H](O)CC[C@@H](O)C[C@@H](O)CC(=O)O[C@H]1C)C[C@H](O)[C@H]2C(=O)O [AMPHOTERICIN B] | 15.3 |  |  | 26.1 |  |  | 23.1 | 17.1 |  |  |  |  |  |  |  | 14.9 | 12.9 |  |  |  | 

From ChEMBL document CHEMBL1821590, “Novel dihydropyrimidines and its pyrazole derivatives: synthesis and pharmacological screening” (Eur J Med Chem, 2011)
